From publication PMC4832308 (Cancer, 2015)
Converted amounts (≈) assume the structure as drawn. “And” between values parts separate entries of the source, which are not always exact repeats. Equal values may be shown once. Read-outs that look alike come from different tables or passages of the source.

Key:
[1] = plasma pharmacokinetics in patients; assay type: in vivo, human
[2] = system: solid tumor lines, including breast, glioma, hepatocellular carcinoma (HCC), and non–small cell lung cancer; conditions: cited from earlier work
pS6RP [3] = assay: immuno‐histochemical staining of tumor biopsies; assay type: in vivo, human; conditions: pre‐ vs on‐treatment (days 15‐22), HCC and salivary gland tumor, 30‐mg/d cohort
Outline: (§1)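 Optional pretreatment and on-treatment (days 15–22) tumor biopsies from 2 patients in the 30-mg/d cohort (HCC and salivary gland tumor). Paraffin-embedded sections were immunostained per antibody (pS6RP, p4EBP1, pAKT, Ki-67) or TUNEL-labelled, then scored by quantitative image analysis.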

pAKT [4] = assay: immuno‐histochemical staining of tumor biopsies; assay type: in vivo, human; conditions: pre‐ vs on‐treatment (days 15‐22), HCC and salivary gland tumor, 30‐mg/d cohort
Outline: as §1

[5] = system: U87 glioblastoma multiforme; conditions: cited from earlier work
pAKT [6] = assay: blood biomarker analysis by flow cytometry and PK/PD modeling; assay type: in vivo, human; conditions: for EC50: Homo sapiens, read-out: EC50 for pAKT inhibition
pS6RP [7] = assay: blood biomarker analysis by flow cytometry and PK/PD modeling; assay type: in vivo, human; conditions: for EC50: Homo sapiens, read-out: EC50 for pS6RP inhibition
Outline: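 Sodium-heparin patient whole blood, taken predose and 1.5–5 h postdose: 1 h at 37°C, 15-min anti-IgD plus LPS stimulation, lyse/fix, methanol overnight at −80°C, then CD3/CD14/CD20 and phospho-staining and flow cytometry. Bead-calibrated MFI reported as ERF. Baseline-relative change vs plasma drug (chiral LC-MS) was fitted by a direct inhibitory NONMEM model for EC50: p4EBP1 in T cells, pS6RP in B cells and monocytes.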

Ki67 = assay: immuno‐histochemical staining of tumor biopsies; assay type: in vivo, human; conditions: pre‐ vs on‐treatment (days 15‐22), HCC and salivary gland tumor, 30‐mg/d cohort
Outline: as §1

[8] = system: patients with advanced solid tumors or multiple myeloma; assay: phase 1 dose escalation: preliminary efficacy; assay type: in vivo, human
Outline: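 Single dose on day −1, then oral daily dosing after a ≥6-h fast in 28-day cycles until progression. Tumors were imaged by CT or MRI. Response was scored by RECIST 1.1, international uniform criteria for myeloma, or revised high-grade glioma criteria. Evaluable patients were eligible, completed ≥1 cycle, and had baseline plus ≥1 postbaseline assessment. Disease control rate was given with a 90% confidence interval.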

[9] = 30‐, 45‐, and 60‐mg dose levels, 3 hours on treatment

## CO[C@H]1CC[C@H](N2C(=O)CNc3ncc(-c4ccc(C(C)(C)O)nc4)nc32)CC1 [CC‐223]
[1]; 30‐ to 60‐mg dose range, single or multiple doses
  dose dependence of Cmax and AUC from time 0 to infinity: dose‐proportional
[1]; human, plasma, oral
  half-life: 4.86 to 5.64 h
[1]; multiple dosing
  ratio of AUC0‐24 between day 15 and day 1: ≤ 22%
[2]
  activity against solid tumor lines: active
pS6RP [3]
  pS6RP staining in tumor biopsies: Significant inhibition
pAKT [4]
  pAKT staining in tumor biopsies: Significant inhibition
[5]
  single‐agent activity in xenograft model: single‐agent activity
pAKT [6]; [9]
  pAKT inhibition in blood cells: > 48%
pAKT [6]; B-cell
  EC50: 0.0504 µg/mL (≈ 0.127 µM)
pAKT [6]; Monocyte
  EC50: 0.085 µg/mL (≈ 0.214 µM)
pS6RP [7]; [9]
  pS6RP inhibition in blood cells: > 70%
pS6RP [7]; B-cell
  EC50: 0.0203 µg/mL (≈ 0.0511 µM)
pS6RP [7]; Monocyte
  EC50: 0.174 µg/mL (≈ 0.438 µM)
Ki67
  Ki67 staining in tumor biopsies: Significant inhibition
[8]; 20 patients evaluable for efficacy
  complete response: No patient had a complete response
[8]; across ≥15 mg/d cohorts
  patients with stable disease: 8 patients
[8]; best response
  patients with progressive disease: 12 patients
[8]; breast cancer patient with PR, 30‐mg/d cohort
  duration of partial response / disease control: 220 days
[8]; breast cancer patient with SD
  disease control duration: 168 days
[8]; breast cancer patient, 30‐mg/d cohort
  partial response rate: 3.6%
[8]; in addition to the PR
  patients with reduction in target lesions: 5 patients
[8]; in vivo
  patients with SD >100 days: 5 patients
  patients with disease control durations of >100 days: Six
[8]; safety population
  best overall response rate per investigator: 3.6%
  disease control rate: 32% and 32.1%
  stable disease rate: 29%
